# Screening data as filed in PubChem.
# CAL PDZ FP-1: blocks peptide binding to the human CAL PDZ domain. Q9HD26. purified CAL PDZ, TMR-peptide fluorescence polarization, 1 h. inhibition, % at 24.9 µM. hit rate 0.92% among 300,000. AID 602252;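 active = mean inhibition of at least 30% with at least half of replicates also reaching 30%; inconclusive = no clear call, values can overlap the other calls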;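 also: 0% = DMSO neutral control and 100% = excess unlabeled competitor peptide PRC23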
# dFosB act: enhances mouse delta FosB homodimer DNA binding. P13346. purified delta FosB, TAMRA-CDK5 oligo fluorescence polarization; percent of positive-control signal above neutral wells. activation, % at 25 µM. hit rate 0.99% among 340,000;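 active = mean activation above about 17%, with every replicate also reaching it, limit read from the data, passing the limit was not always enough; inconclusive = only one of the two conditions met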
# Target sequence (P13346 whole entry, looked up): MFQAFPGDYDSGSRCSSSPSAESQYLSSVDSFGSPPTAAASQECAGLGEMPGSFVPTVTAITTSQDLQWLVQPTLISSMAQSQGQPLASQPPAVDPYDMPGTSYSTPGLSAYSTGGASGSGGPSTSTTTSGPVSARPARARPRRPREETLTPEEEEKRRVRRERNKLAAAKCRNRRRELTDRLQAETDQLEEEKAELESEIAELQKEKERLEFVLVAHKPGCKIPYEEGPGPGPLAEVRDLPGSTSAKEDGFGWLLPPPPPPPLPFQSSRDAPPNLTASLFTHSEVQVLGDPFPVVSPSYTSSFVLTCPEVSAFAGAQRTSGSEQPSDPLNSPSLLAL
# CDK5 inh: blocks human CDK5/p35 kinase activity | Recombinant CDK5/p35, ADP-Glo luminescence, 60 min | inhibition, % at 10 µM | hit rate 0.01% among 330,000 | AID 488839;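 active = highest replicate inhibition of at least 50% and at least 75% of replicates reaching 50%; inconclusive = only one of the two criteria met; inactive = both criteria failed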;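 also: plate controls were DMSO neutral control for no effect and GW8510 at 10 µM for full effect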
# CAL PDZ FP-2: inhibitors of human CAL PDZ peptide binding. purified CAL PDZ, TMR-peptide fluorescence polarization, 1 h. Q9HD26. AID 504414. hit rate 0.02% among 330,000. inhibition, % at 20 µM;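 active = highest replicate inhibition of at least 40%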;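 also: plate controls were DMSO neutral control wells for no effect and unlabeled competitor peptide control wells for full effect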
#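 Material: tagged CAL PDZ protein CerCALP, purified; buffer or medium: sodium phosphate/NaCl buffer pH 7.4 with TCEP, IgG, Thesit; also added: fluorescent TMR peptide probe; schedule: 1 h incubation at room temperature before polarization reading; technique: fluorescence polarization from S- and P-plane intensities, G-factor corrected; control set: unlabelled peptide and DMSO controls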
# Rtt109 Vps75: inhibitors of Candida albicans Rtt109/Vps75 histone acetyltransferase; Q5AAJ8; purified Rtt109/Vps75, ThioGlo CoA-SH fluorescence, 4 h; inhibition, % at 34.9 µM; hit rate 0.16% among 330,000;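 active = inhibition of at least 50% in every replicate; inconclusive = best replicate reaches 50% inhibition but some replicates fall short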
# Dyrk1A ADPGlo: blocks rat Dyrk1A kinase activity. inhibition, % at 12.5 µM. ADP-Glo luminescence, NFATc1 peptide. Q63470. hit rate 0.43% among 310,000; in the data active = inhibition above about 50%;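 also: plate controls were vehicle with enzyme for no effect and no enzyme for full effect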
# Numbers without * were called inactive; ? = inconclusive; . = no result given; + = active, no number. Compounds with a hit are over-represented: about 2.2% of the library has one in this group of screens.
SMILES,CAL PDZ FP-1,dFosB act,CDK5 inh,CAL PDZ FP-2,Rtt109 Vps75,Dyrk1A ADPGlo
C/C(CC(=O)Nc1cc(C)ccn1)=N\NC(=O)c1cccc(F)c1,-4,-8,7,-2,-5,-5
C=CCNc1nc(Nc2ccc([N+](=O)[O-])cc2)nc(N2CCCC2)n1,-3,62*,-1,-2,-7,-1
O=C(CSc1nccc(-c2cccs2)n1)Nc1cccc(Cl)c1Cl,51*,-2,1,0,1,.
O=C1[C@@H]2Cc3c([nH]c4ccccc34)C(c3cccc(Br)c3)N2C(=O)CN1C1CCN(Cc2ccccc2)CC1 (stereo not given in full),-9,66*,-2,.,0,-1
O=C(COC(=O)C(CO)NS(=O)(=O)c1ccc(Br)cc1)Nc1ccc2c(c1)OCCO2 (stereo not given),47*,0,-1,0,-11,-1
COc1cc(/C=C/C(=O)NCc2cccnc2)cc(OC)c1OC,-4,1,0,-1,-1,9
COc1ccc(N(C(=O)c2snc(C(N)=O)c2N)C(C(=O)NCc2ccccc2)c2ccc(O)cc2)cc1 (stereo not given),51*,1,-1,0,17,4
COc1ccc(CNC(=O)COC(=O)c2n[nH]c3ccccc23)cc1,-6,2,0,.,6,-5
CCOc1cc(/C=N/NC(=O)CSc2nncn2C)ccc1OCc1cccc(C)c1,0,-7,0,-3,50*,-3
Cc1ccc(NC(=O)NCC2CCN(Cc3cccc(Cl)c3)CC2)cc1Cl,-10,20*,0,-5,13,2
Oc1ccccc1Nc1nc(NCc2ccccc2)c2ccccc2n1,-2,84*,-2,-4,3,4
COc1ccc(CCNC(=O)CCn2c(=O)[nH]c3cc(OC)c(OC)cc3c2=O)cc1OC,40*,-4,1,-1,-21,0
Clc1ccc(NNc2ccnc3cc(Cl)ccc23)cc1,-2,1,0,.,-11,2
CC1(C)Cc2c(sc(NC(=O)c3ccc(C(=O)c4ccccc4)cc3)c2C(N)=O)C(C)(C)N1,-4,44*,0,-2,0,2
C/C(COc1ccccc1)=N\NC(=O)c1nnn(-c2nonc2N)c1CSc1ccccc1,-5,1,-2,-1,0,-3
COc1ccc(/C=C2/Sc3ccc(C(=O)NCCN4CCCCCC4)cc3NC2=O)cc1,-4,82*,0,-1,18,9
C=CCn1c(SCC(=O)NC23CC4CC(CC(C4)C2)C3)nc2cc(C(=O)O)ccc2c1=O,-7,-10,-3,-2,-1,-2
Cc1ccc(C)c(NC(=O)NNC(=O)c2cc3ccccc3cc2O)c1,-2,?,1,6,-4,2
CN(C/C=C/c1ccccc1)Cc1cccc2ccccc12,0,1,-1,-1,-12,6
Cc1ccc(CSc2ccc(S(=O)(=O)N3CCCC3)cn2)cc1,71*,-4,1,-1,1,4
O=C(CO/N=C/c1c(Cl)cccc1Cl)NNC(=O)c1ccc(Cl)cc1,2,0,-1,-1,-8,-11
O=C(CSc1nc2cccnc2n1Cc1ccccc1)NCc1ccco1,65*,-2,-1,.,22,-1
CCN(C(=O)c1ccc(NC(=O)c2ccco2)cc1)c1ccccc1,57*,-4,-1,-1,-5,-1
CC(=O)C1=C(C)NC(=S)NC1c1cc([N+](=O)[O-])ccc1O (stereo not given),64*,-1,2,2,-12,-1
Cc1ccc(C(=O)COC(=O)c2cnccn2)cc1,-4,-4,-1,0,4,-10
SMILES,CAL PDZ FP-1,dFosB act,CDK5 inh,CAL PDZ FP-2,Rtt109 Vps75,Dyrk1A ADPGlo
COc1cc(OC)c(OC)cc1/C=C/C(=O)c1ccc(NS(=O)(=O)c2ccc(C)cc2)cc1,-1,-12,0,0,1,-5
O=C(Nc1ccc(F)c(F)c1)C1CCN(S(=O)(=O)c2cccc3nonc23)CC1,0,3,0,-3,12,-5
CC1CCCC(C)N1C(=O)COC(=O)CCC1CCCC1 (stereo not given),-2,-2,1,-1,-1,-1
COc1ccc(Oc2cccc(Cl)c2CNC(=O)CCC(=O)O)cc1,-5,1,1,0,-2,6
COc1ccc(C(=O)NC(CCSC)C(=O)NCc2nnc3ccccn23)cc1 (stereo not given),-4,1,-7,-3,0,6
COC(=O)CSC1=C(C#N)C(=O)NC(c2ccccc2)S1 (stereo not given),-1,-10,7,0,12,0
O=C(C1CC(=O)N(c2ccc3c(c2)OCCO3)C1)N1CCN(S(=O)(=O)c2ccc(F)cc2)CC1 (stereo not given),68*,-5,0,-2,5,0
Cc1ccsc1C(=O)NNC(=O)c1cccc(S(=O)(=O)N2CCCC2)c1,83*,3,1,0,3,.
Nc1cc(C(=O)O)c(N)c2c1C(=O)c1ccccc1C2=O,0,-11,22,3,7,8
CCc1cc2ccc(C)cc2nc1SCC(=O)Nc1cc(C)on1,-4,-7,2,-1,-14,.
COc1ccc(C(=O)NCc2ccc3c(c2)OCO3)c(OC)c1,-2,-13,0,-6,2,6
CCN(CC)C(=O)Nc1ccc(Br)cc1,6,-3,0,-1,0,.
Cc1ccccc1Nc1nnc(-c2ccc(C(=O)NCCO)cc2)c2ccccc12,-2,1,0,-3,0,1
O=C(Nc1ccc(Oc2cccnc2)cc1)C1CCN(Cc2cc(Cl)ccc2O)CC1,-4,-9,0,-1,59*,5
CC(C)c1nnc(SCC(=O)NC2CCCCC2)n1C,0,-3,1,-2,-3,-5
CCC(CC)C(=O)Nc1cccc(C(=O)Nc2ccc(S(N)(=O)=O)cc2)c1,8,1,0,-3,13,-3
Oc1ccc(CCNc2c3ccccc3nc3ccccc23)cc1O,-5,71*,3,-1,-8,13
Fc1ccccc1-c1ccc(/C=N/Nc2nc3ccccc3[nH]2)o1,1,22*,2,-1,-7,-33
COc1ccccc1C(=O)Oc1ccccc1C(=O)Nc1ccccc1,74*,-6,-1,-1,.,2
CCN1CCC(O)(/C=C/c2ccc(C(C)C)cc2)C(C(=O)/C=C/c2ccc(C(C)C)cc2)C1 (stereo not given),6,54*,0,-1,-5,.
CCN(CC)CCNC(=S)Nc1ccc2nc(N3CCN(CC)CC3)cc(C)c2c1,-1,18*,-5,2,7,2
Cc1cccc(C)c1NC(=O)c1sc(Cl)nc1C,-5,2,-1,0,17,1
O=C(COC(=O)c1cccc(OC(F)F)c1)NC1CCCC1,42*,-7,2,.,-8,-3
